ChEMBL document CHEMBL2412956, “Synthesis and biological activity evaluation of 5-pyrazoline substituted 4-thiazolidinones” (Eur J Med Chem, 2013)

Tests used:
A498 = assay: Cytotoxicity against human A498 cells after 48 hrs by SRB assay; format: functional; settings: A498, 48 h
In short: (§1)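 This was the NCI 60-cell-line five-dose screen, using 10-fold dilutions from 100 to 0.01 μM and continuous 48-h exposure. Growth was read by sulforhodamine B protein staining relative to time-zero and untreated controls. […] Where an endpoint was not reached, the value was given as beyond the range tested.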

T47D [1] = assay: Cytotoxicity against human T47D cells assessed as cell growth at 10 uM after 48 hrs by SRB assay relative to control; format: functional; settings: read-out: Activity
In short: (§2)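 Single-dose NCI screen: compound at 10⁻⁵ M added to tumor cell cultures and incubated for 48 h. The SRB protein-binding dye end point was read spectrophotometrically. Results are percent growth of treated cells relative to untreated controls.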

SF-295 [2] = assay: Cytotoxicity against human SF295 cells after 48 hrs by SRB assay; format: functional; settings: SF-295, 48 h; in short: as §1
MOLT-4 [3] = assay: Cytotoxicity against human MOLT4 cells after 48 hrs by SRB assay; format: functional; settings: MOLT-4, 48 h; in short: as §1
KM12 = assay: Cytotoxicity against human KM12 cells assessed as cell growth at 10 uM after 48 hrs by SRB assay relative to control; format: functional; settings: KM12, 48 h, read-out: Activity
In short: (§3)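 This was the NCI primary screen, with compound added once at 10⁻⁵ M and cultures incubated for 48 h. The endpoint was sulforhodamine B protein staining. Results are expressed as percent growth of treated cells relative to untreated control cells.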

CCRF-CEM = assay: Cytotoxicity against human CCRF-CEM cells assessed as cell growth at 10 uM after 48 hrs by SRB assay relative to control; format: functional; settings: read-out: Activity; in short: as §3
NCI-H522 = assay: Cytotoxicity against human NCI-H522 cells assessed as cell growth at 10 uM after 48 hrs by SRB assay relative to control; format: functional; settings: NCI-H522, 48 h, read-out: Activity; in short: as §3
[4] = Cytotoxicity against human Hs 578T cells after 48 hrs by SRB assay; format: functional; in short: as §1
NCI-H322M = assay: Cytotoxicity against human NCI-H322M cells after 48 hrs by SRB assay; format: functional; in short: as §1
SF-539 = assay: Cytotoxicity against human SF539 cells after 48 hrs by SRB assay; format: functional; settings: SF-539, 48 h; in short: as §1
HCT-116 = assay: Cytotoxicity against human HCT116 cells after 48 hrs by SRB assay; format: functional; settings: HCT-116, 48 h; in short: as §1
SF-295 [5] = assay: Cytotoxicity against human SF295 cells assessed as cell growth at 10 uM after 48 hrs by SRB assay relative to control; format: functional; settings: SF-295, 48 h, read-out: Activity; in short: as §3
RPMI-8226 [6] = assay: Cytotoxicity against human RPMI8226 cells assessed as cell growth at 10 uM after 48 hrs by SRB assay relative to control; format: functional; settings: RPMI-8226, 48 h, read-out: Activity; in short: as §3
MOLT-4 [7] = assay: Cytotoxicity against human MOLT4 cells assessed as cell growth at 10 uM after 48 hrs by SRB assay relative to control; format: functional; settings: MOLT-4, 48 h, read-out: Activity; in short: as §3
BT-549 [8] = assay: Cytotoxicity against human BT549 cells after 48 hrs by SRB assay; format: functional; settings: BT-549, 48 h; in short: as §1
SK-MEL-5 = assay: Cytotoxicity against human SK-MEL-5 cells after 48 hrs by SRB assay; format: functional; settings: SK-MEL-5, 48 h
In short: (§4)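 NCI 60-cell-line panel, five 10-fold concentrations from 100 μM to 0.01 μM (10⁻⁴ to 10⁻⁸ M) with 48-h continuous exposure. Growth was read by SRB protein staining against time-zero and untreated controls. […] Values beyond the tested range are expressed as greater or less than the limit.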

PC-3 [9] = assay: Cytotoxicity against human PC3 cells assessed as cell growth at 10 uM after 48 hrs by SRB assay relative to control; format: functional; settings: PC-3, 48 h, read-out: Activity; in short: as §3
OVCAR-3 = assay: Cytotoxicity against human OVCAR3 cells after 48 hrs by SRB assay; format: functional; settings: OVCAR-3, 48 h; in short: as §1
PC-3 [10] = assay: Cytotoxicity against human PC3 cells after 48 hrs by SRB assay; format: functional; settings: PC-3, 48 h; in short: as §1
DU-145 = assay: Cytotoxicity against human DU145 cells after 48 hrs by SRB assay; format: functional; settings: DU-145, 48 h; in short: as §1
K562 [11] = assay: Cytotoxicity against human K562 cells after 48 hrs by SRB assay; format: functional; settings: K562, 48 h; in short: as §1
HL-60(TB) [12] = assay: Cytotoxicity against human HL-60(TB) cells assessed as cell growth at 10 uM after 48 hrs by SRB assay relative to control; format: functional; settings: HL-60, 48 h, read-out: Activity; in short: as §3
T47D [13] = assay: Cytotoxicity against human T47D cells after 48 hrs by SRB assay; format: functional; in short: as §4
MCF7 [14] = assay: Cytotoxicity against human MCF7 cells assessed as cell growth at 10 uM after 48 hrs by SRB assay relative to control; format: functional; settings: MCF7, 48 h, read-out: Activity; in short: as §3
HL-60(TB) [15] = assay: Cytotoxicity against human HL-60(TB) cells after 48 hrs by SRB assay; format: functional; settings: HL-60, 48 h; in short: as §1
SR [16] = assay: Cytotoxicity against human SR cells assessed as cell growth at 10 uM after 48 hrs by SRB assay relative to control; format: functional; settings: read-out: Activity; in short: as §2
UACC-62 [17] = assay: Cytotoxicity against human UACC62 cells after 48 hrs by SRB assay; format: functional; settings: UACC-62, 48 h; in short: as §4
MDA-MB-435 [18] = assay: Cytotoxicity against human MDA-MB-435 cells after 48 hrs by SRB assay; format: functional; settings: MDA-MB-435, 48 h; in short: as §1
BT-549 [19] = assay: Cytotoxicity against human BT549 cells assessed as cell growth at 10 uM after 48 hrs by SRB assay relative to control; format: functional; settings: BT-549, 48 h, read-out: Activity
In short: (§5)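 NCI 60-cell-line primary screen. Test agent added once at 10⁻⁵ M, cultures incubated 48 h, end point by sulforhodamine B protein staining read spectrophotometrically. Value is percent growth of treated cells relative to untreated control cells.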

HOP-92 = assay: Cytotoxicity against human HOP92 cells after 48 hrs by SRB assay; format: functional; settings: HOP-92, 48 h; in short: as §1
A549 [20] = assay: Cytotoxicity against human A549 cells after 48 hrs by SRB assay; format: functional; settings: A549, 48 h; in short: as §1
HCT-15 = assay: Cytotoxicity against human HCT15 cells after 48 hrs by SRB assay; format: functional; settings: HCT-15, 48 h; in short: as §1
RPMI-8226 [21] = assay: Cytotoxicity against human RPMI8226 cells after 48 hrs by SRB assay; format: functional; settings: RPMI-8226, 48 h; in short: as §1
A549 [22] = assay: Cytotoxicity against human A549 cells assessed as cell growth at 10 uM after 48 hrs by SRB assay relative to control; format: functional; settings: A549, 48 h, read-out: Activity; in short: as §3
MCF7 [23] = assay: Cytotoxicity against human MCF7 cells after 48 hrs by SRB assay; format: functional; settings: MCF7, 48 h; in short: as §1
NCI-H460 [24] = assay: Cytotoxicity against human NCI-H460 cells assessed as cell growth at 10 uM after 48 hrs by SRB assay relative to control; format: functional; settings: NCI-H460, 48 h, read-out: Activity; in short: as §5
SR [25] = assay: Cytotoxicity against human SR cells after 48 hrs by SRB assay; format: functional; in short: as §4
K562 [26] = assay: Cytotoxicity against human K562 cells assessed as cell growth at 10 uM after 48 hrs by SRB assay relative to control; format: functional; settings: K562, 48 h, read-out: Activity; in short: as §3
MDA-MB-435 [27] = assay: Cytotoxicity against human MDA-MB-435 cells assessed as cell growth at 10 uM after 48 hrs by SRB assay relative to control; format: functional; settings: MDA-MB-435, 48 h, read-out: Activity; in short: as §3
UACC-62 [28] = assay: Cytotoxicity against human UACC62 cells assessed as cell growth at 10 uM after 48 hrs by SRB assay relative to control; format: functional; settings: UACC-62, 48 h, read-out: Activity; in short: as §2
U-251 = assay: Cytotoxicity against human U251 cells after 48 hrs by SRB assay; format: functional; settings: U-251, 48 h; in short: as §4
Hs-578T = assay: Cytotoxicity against human Hs578T cells assessed as cell growth at 10 uM after 48 hrs by SRB assay relative to control; format: functional; settings: read-out: Activity; in short: as §5
Trypanosoma cruzi = assay: Antitrypanosomal activity against […] form of Trypanosoma cruzi Y infected in monkey […] cells assessed as parasite growth inhibition after 15 hrs by trypan blue staining-based hemocytometric analysis; format: functional, organism-based
NCI-H460 [29] = assay: Cytotoxicity against human NCI-H460 cells after 48 hrs by SRB assay; format: functional; settings: NCI-H460, 48 h; in short: as §1
OVCAR-4 = assay: Cytotoxicity against human OVCAR4 cells assessed as cell growth at 10 uM after 48 hrs by SRB assay relative to control; format: functional; settings: OVCAR-4, 48 h, read-out: Activity; in short: as §3

O=C1NC(=O)/C(=C/C(=O)N2N=C(c3ccc4ccccc4c3)CC2c2ccc(Cl)cc2)S1 (centres undefined)
GI50 (A498): 1.41 µM | TGI (A498): 5.38 µM | growth at 10 µM (T47D [1]): 39.3% | GI50 (SF-295 [2]): 2.45 µM | TGI (SF-295 [2]): 9.12 µM | GI50 (MOLT-4 [3]): 1.64 µM | growth at 10 µM (KM12): 25.8% | growth at 10 µM (CCRF-CEM): 16.7% | growth at 10 µM (NCI-H522): 23.2% | GI50 [4]: 1.94 µM | TGI [4]: 8.26 µM | GI50 (NCI-H322M): 2.89 µM | TGI (NCI-H322M): 100 µM | GI50 (SF-539): 2.43 µM | TGI (SF-539): 5.79 µM | GI50 (HCT-116): 3.01 µM | TGI (HCT-116): 13.9 µM | growth at 10 µM (SF-295 [5]): -5.27% | growth at 10 µM (RPMI-8226 [6]): 2.48% | growth at 10 µM (MOLT-4 [7]): 11.5% | GI50 (BT-549 [8]): 2.16 µM | TGI (BT-549 [8]): 7.75 µM | GI50 (SK-MEL-5): 2.09 µM | TGI (SK-MEL-5): 22.5 µM | growth at 10 µM (PC-3 [9]): 36% | GI50 (OVCAR-3): 2.9 µM | TGI (OVCAR-3): 10.6 µM | GI50 (PC-3 [10]): 4.94 µM | TGI (PC-3 [10]): 100 µM | GI50 (DU-145): 4.27 µM | TGI (DU-145): 100 µM | GI50 (K562 [11]): 1.9 µM | TGI (K562 [11]): 11.2 µM | growth at 10 µM (HL-60(TB) [12]): 13.5% | GI50 (T47D [13]): 1.53 µM | TGI (T47D [13]): 9.4 µM | growth at 10 µM (MCF7 [14]): 34.4% | GI50 (HL-60(TB) [15]): 3.2 µM | TGI (HL-60(TB) [15]): 6.48 µM | growth at 10 µM (SR [16]): 10.6% | GI50 (UACC-62 [17]): 2.66 µM | TGI (UACC-62 [17]): 12.8 µM | GI50 (MDA-MB-435 [18]): 2.7 µM | TGI (MDA-MB-435 [18]): 16.5 µM | growth at 10 µM (BT-549 [19]): 34.2% | GI50 (HOP-92): 1.17 µM | TGI (HOP-92): 9.72 µM | GI50 (A549 [20]): 3.06 µM | TGI (A549 [20]): 100 µM | GI50 (HCT-15): 2.41 µM | TGI (HCT-15): 100 µM | GI50 (RPMI-8226 [21]): 1.97 µM | TGI (RPMI-8226 [21]): 5.88 µM | growth at 10 µM (A549 [22]): 30% | GI50 (MCF7 [23]): 2.53 µM | TGI (MCF7 [23]): 14.1 µM | growth at 10 µM (NCI-H460 [24]): 25.9% | GI50 (SR [25]): 1.98 µM | TGI (SR [25]): 5.92 µM | growth at 10 µM (K562 [26]): 24.6% | growth at 10 µM (MDA-MB-435 [27]): 39.5% | growth at 10 µM (UACC-62 [28]): 32.8% | GI50 (U-251): 2.58 µM | TGI (U-251): 13.2 µM | growth at 10 µM (Hs-578T): 35.6% | IC50 (Trypanosoma cruzi): 0.3 µM | GI50 (NCI-H460 [29]): 1.89 µM | TGI (NCI-H460 [29]): 4.7 µM

COc1ccc(C2CC(c3ccc4ccccc4c3)=NN2C2SC(=O)N(CN3CCOCC3)C2=O)cc1 (centres undefined)
growth at 10 µM (OVCAR-4): 67.5%
